Test results reported in ChEMBL document CHEMBL1135969, “Discovery of an opioid kappa receptor selective pure antagonist from a library of N-substituted 4beta-methyl-5-(3-hydroxyphenyl)morphans” (J Med Chem, 2002).
pKi: −log10 of the molar value.

Tests used:
[1] = molecular target: Opioid receptors; mu & delta (Homo sapiens) (UniProt P41143+P35372); experiment: Selectivity ratio of Ki at mu opioid receptor to Ki at kappa opioid receptor; format: protein assay
[2] = molecular target: Opioid receptors; delta & kappa (Homo sapiens) (UniProt P41145+P41143); experiment: Selectivity ratio of Ki at delta opioid receptor to Ki at kappa opioid receptor; format: protein assay
Mu-type opioid receptor = Mu-type opioid receptor (Rattus norvegicus, UniProt P33535); experiment: Ability to displace [3H]DAMGO from Opioid receptor mu 1 of rat brain; format: tissue-based
How it was run: (§1)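 Radioligand displacement binding giving Ki values. Rat brain tissue was used for the μ site (tritiated μ-selective ligand) and the δ site ([3H]DADLE, δ-selective). Guinea pig brain tissue was used for the κ site ([3H]U69,593, a κ-selective agonist).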

[3] = molecular target: Delta-type opioid receptor (Rattus norvegicus, UniProt P33533); experiment: Ability to displace [3H]DADLE from Opioid receptor delta 1 of rat brain; format: tissue-based; how it was run: as §1
[4] = molecular target: Kappa-type opioid receptor (Cavia porcellus, UniProt P41144); experiment: Ability to displace [3H]U-69593 from Opioid receptor kappa 1 of guinea pig brain
How it was run: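 Competitive radioligand binding in guinea pig brain tissue, using tritiated U69,593, a κ-selective agonist, as the displaced ligand. Affinity is reported as Ki.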

[5] = molecular target: Delta-type opioid receptor (Homo sapiens) (UniProt P41143); details: CHO
[6] = molecular target: Mu-type opioid receptor (Homo sapiens) (UniProt P35372); details: CHO
[7] = molecular target: Kappa-type opioid receptor (Homo sapiens) (UniProt P41145); details: CHO
Kappa-type opioid receptor (Homo sapiens), sequence (P41145 whole entry): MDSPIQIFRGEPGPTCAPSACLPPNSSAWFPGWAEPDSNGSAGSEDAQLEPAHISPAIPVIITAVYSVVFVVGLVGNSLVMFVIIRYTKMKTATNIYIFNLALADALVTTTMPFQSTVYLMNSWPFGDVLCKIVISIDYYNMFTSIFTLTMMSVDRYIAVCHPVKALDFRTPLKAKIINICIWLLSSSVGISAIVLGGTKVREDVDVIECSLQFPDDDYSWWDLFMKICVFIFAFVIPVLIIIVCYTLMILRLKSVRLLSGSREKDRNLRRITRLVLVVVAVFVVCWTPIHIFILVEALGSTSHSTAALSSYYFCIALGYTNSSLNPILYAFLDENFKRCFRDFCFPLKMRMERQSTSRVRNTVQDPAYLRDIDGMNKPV

Opioid receptors; mu & delta (Homo sapiens), sequence (P35372 whole entry, looked up): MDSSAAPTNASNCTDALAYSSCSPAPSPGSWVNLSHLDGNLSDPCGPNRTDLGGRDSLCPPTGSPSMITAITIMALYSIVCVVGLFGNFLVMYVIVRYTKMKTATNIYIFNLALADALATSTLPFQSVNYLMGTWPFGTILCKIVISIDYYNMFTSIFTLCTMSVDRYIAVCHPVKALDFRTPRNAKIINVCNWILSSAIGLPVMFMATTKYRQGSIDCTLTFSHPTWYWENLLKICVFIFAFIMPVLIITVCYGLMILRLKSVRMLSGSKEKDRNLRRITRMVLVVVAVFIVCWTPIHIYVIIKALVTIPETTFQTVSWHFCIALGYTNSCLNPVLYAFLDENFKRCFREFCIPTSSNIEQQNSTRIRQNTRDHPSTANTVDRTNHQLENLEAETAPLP
Opioid receptors; mu & delta (Homo sapiens), sequence (P41143 whole entry, looked up): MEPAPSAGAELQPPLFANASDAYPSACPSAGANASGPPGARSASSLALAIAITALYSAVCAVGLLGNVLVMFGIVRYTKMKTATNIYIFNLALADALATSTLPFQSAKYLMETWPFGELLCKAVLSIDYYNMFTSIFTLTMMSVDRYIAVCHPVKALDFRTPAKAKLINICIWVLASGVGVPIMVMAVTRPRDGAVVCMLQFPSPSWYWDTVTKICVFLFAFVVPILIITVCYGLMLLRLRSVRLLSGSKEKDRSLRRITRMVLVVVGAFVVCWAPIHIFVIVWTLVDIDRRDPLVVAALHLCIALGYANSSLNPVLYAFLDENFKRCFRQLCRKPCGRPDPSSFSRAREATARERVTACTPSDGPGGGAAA
Opioid receptors; delta & kappa (Homo sapiens), sequence (P41143 whole entry, looked up): as above
Opioid receptors; delta & kappa (Homo sapiens), sequence (P41145 whole entry, looked up): as the sequence (P41145 whole entry) above
Delta-type opioid receptor, sequence (P33533 whole entry): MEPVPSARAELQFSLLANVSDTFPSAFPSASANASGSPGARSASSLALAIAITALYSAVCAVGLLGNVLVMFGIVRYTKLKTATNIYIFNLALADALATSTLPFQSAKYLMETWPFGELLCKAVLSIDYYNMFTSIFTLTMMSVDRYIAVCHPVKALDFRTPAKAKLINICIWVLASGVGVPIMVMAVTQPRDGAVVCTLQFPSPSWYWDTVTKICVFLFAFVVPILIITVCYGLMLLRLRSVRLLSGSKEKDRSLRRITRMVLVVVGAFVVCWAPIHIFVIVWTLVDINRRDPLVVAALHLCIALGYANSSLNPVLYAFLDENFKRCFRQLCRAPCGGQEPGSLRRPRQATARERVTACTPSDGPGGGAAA
Kappa-type opioid receptor, sequence (P41144 whole entry): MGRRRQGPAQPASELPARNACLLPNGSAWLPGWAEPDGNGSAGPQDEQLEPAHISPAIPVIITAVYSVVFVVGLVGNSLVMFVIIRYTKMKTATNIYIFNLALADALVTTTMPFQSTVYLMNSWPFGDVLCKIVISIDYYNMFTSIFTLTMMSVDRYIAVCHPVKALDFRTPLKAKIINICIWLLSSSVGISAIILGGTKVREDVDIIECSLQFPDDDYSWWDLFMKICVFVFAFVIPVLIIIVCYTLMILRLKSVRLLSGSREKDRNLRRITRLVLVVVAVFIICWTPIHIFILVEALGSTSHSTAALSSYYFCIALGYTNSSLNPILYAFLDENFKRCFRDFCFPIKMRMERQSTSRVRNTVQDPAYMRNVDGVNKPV
Mu-type opioid receptor, sequence (P33535 whole entry): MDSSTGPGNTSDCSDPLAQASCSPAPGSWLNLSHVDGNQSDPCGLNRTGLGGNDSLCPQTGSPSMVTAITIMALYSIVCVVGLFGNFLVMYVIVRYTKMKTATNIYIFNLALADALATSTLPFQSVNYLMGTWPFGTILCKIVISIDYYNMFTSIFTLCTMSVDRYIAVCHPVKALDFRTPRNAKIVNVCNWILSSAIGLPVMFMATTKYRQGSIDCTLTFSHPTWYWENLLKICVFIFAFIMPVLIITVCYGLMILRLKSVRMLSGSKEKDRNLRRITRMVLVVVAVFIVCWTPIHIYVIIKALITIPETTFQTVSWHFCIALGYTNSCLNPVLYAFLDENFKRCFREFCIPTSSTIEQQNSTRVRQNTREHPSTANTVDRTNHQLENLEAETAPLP
Mu-type opioid receptor (Homo sapiens), sequence (P35372 whole entry): as the sequence (P35372 whole entry, looked up) above
Delta-type opioid receptor (Homo sapiens), sequence (P41143 whole entry): as the sequence (P41143 whole entry, looked up) above

SMILES | Ratio [1] | Ratio [2] | pKi (Mu-type opioid receptor) | pKi [3] | pKi [4] | other results
CC1CN(CCCc2ccccc2)C2C[C@H](N)CC1(c1cccc(O)c1)C2 (single isomer, unassigned; (-)) [listing 1 of 2 here] | 0.03 | 0.1 |  |  |  | 
CC1CN(CCCc2ccccc2)C2C[C@H](N)CC1(c1cccc(O)c1)C2 (single isomer, unassigned; (-)) [listing 2 of 2 here] |  |  | 8.48 | 7.83 | 6.91 | 
Oc1ccc2c3c1O[C@H]1c4[nH]c5c(c4C[C@@]4(O)[C@@H](C2)N(CC2CC2)CC[C@]314)C[C@@]1(O)[C@H]2Cc3ccc(O)c4c3[C@@]1(CCN2CC1CC1)[C@H]5O4 |  |  |  |  |  | Ke [5]: 4.6 nM; Ke [6]: 19 nM; Ke [7]: 0.04 nM
CC1CN(CCCc2ccccc2)C2C[C@H](N)CC1(c1cccc(O)c1)C2 (single isomer, unassigned; (+)) [listing 1 of 2 here] | 0.23 | 0.27 |  |  |  | 
CC1CN(CCCc2ccccc2)C2C[C@H](N)CC1(c1cccc(O)c1)C2 (single isomer, unassigned; (+)) [listing 2 of 2 here] |  |  | 6.68 | 6.61 | 6.05 | 
